Calls of active or inactive are those of the source. The calls are words filed in the database; no cut-off is given here.

This note sets out measurements from ChEMBL document CHEMBL1137383, “New efficient substrates for semicarbazide-sensitive amine oxidase/VAP-1 enzyme: analysis by SARs and computational docking” (J Med Chem, 2006).

For test [1], the target named is T1, Amine oxidase [copper-containing] 3 (Homo sapiens) (UniProt Q16853).
T1 sequence (whole entry): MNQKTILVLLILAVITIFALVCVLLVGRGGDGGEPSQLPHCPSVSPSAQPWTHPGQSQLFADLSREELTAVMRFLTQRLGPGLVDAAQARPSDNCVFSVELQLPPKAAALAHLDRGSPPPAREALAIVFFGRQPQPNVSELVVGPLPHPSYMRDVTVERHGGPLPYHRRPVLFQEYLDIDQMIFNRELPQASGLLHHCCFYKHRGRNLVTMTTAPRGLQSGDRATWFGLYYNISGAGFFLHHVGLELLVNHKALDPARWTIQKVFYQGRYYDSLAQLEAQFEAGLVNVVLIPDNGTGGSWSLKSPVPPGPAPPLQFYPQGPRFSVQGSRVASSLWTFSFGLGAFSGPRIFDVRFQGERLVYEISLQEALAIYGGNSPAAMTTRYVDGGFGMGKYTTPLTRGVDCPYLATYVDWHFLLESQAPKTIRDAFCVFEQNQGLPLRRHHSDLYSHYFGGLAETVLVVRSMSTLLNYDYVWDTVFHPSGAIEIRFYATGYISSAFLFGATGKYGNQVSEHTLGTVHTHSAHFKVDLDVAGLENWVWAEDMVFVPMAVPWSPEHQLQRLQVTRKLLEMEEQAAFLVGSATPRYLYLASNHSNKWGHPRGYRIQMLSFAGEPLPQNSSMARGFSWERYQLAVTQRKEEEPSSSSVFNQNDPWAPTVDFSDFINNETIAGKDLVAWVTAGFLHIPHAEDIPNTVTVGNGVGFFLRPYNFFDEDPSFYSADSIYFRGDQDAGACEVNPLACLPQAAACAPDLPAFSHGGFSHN
Nature of the test: Activity of human SSAO measured as hydrogen peroxide production at 1 mM relative to benzylamine oxidation. It is filed as functional. An outline of the steps: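 Human recombinant VAP-1 (0.1 µg protein/assay) in 0.2 mol/L phosphate buffer pH 7.4, 50 min at 37 °C; amine at 1 mM added with HRP/Amplex Red mix. H2O2 fluorescence (ex 545/em 590) read every 5 min, quantified against H2O2 standard curve; semicarbazide-preincubated (250 µM, 20 min) background subtracted. Mean percentage relative to benzylamine-derived H2O2.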

Test [2] deals with T2, Amine oxidase [copper-containing] 3 (Mus musculus) (UniProt O70423).
T2 sequence (whole entry): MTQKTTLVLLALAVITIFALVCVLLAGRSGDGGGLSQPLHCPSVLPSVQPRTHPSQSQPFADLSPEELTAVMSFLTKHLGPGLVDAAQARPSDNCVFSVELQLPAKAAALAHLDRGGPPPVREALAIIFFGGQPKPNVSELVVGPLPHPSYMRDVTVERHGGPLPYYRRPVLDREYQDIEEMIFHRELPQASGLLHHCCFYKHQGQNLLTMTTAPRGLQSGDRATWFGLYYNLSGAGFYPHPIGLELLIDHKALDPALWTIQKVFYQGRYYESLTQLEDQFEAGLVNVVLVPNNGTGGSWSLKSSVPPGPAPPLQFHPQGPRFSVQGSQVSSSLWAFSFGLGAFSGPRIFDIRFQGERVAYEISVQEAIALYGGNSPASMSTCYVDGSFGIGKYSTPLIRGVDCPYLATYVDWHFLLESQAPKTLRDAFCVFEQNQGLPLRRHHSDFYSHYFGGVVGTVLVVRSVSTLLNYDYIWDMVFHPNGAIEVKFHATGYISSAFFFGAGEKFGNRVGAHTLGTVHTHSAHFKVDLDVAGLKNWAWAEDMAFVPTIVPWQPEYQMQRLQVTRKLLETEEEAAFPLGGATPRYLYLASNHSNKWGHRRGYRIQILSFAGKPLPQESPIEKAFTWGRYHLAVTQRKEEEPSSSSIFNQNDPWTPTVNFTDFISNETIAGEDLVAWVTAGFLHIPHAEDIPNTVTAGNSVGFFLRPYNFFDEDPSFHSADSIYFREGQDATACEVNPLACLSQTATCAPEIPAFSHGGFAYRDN
Nature of the test: Activity of mouse SSAO measured as hydrogen peroxide production at 100 uM relative to benzylamine oxidation. It is filed as functional. The essentials:
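Mouse adipose tissue membranes (Swiss mice, 1 µg protein/assay) in 0.2 mol/L phosphate buffer pH 7.4, 50 min at 37 °C; amine at 100 µM added with HRP/Amplex Red. H2O2 fluorescence (ex 545/em 590) vs H2O2 standard curve, minus 250 µM semicarbazide (20 min preincubation) background. Mean percentage relative to benzylamine-derived H2O2.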

For test [3], the system named is Adipocyte. In words: Stimulation of glucose transport in mouse adipocytes at 0.1 mM in presence of sodium orthovanadate. It is filed as functional, cell-based. The essentials:
(§1)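 Adipocytes from internal fat pads of male Swiss mice (30-35 g), collagenase-isolated, incubated 45 min at 37 °C with amine ± 1 mM sodium orthovanadate (± 1 mM semicarbazide); then 2-deoxy-D-[3H]glucose (0.1 mM final) uptake over 10 min. Two experiments in triplicate, mean ± SEM.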

Test [4] deals with Adipocyte. In words: Stimulation of glucose transport in mouse adipocytes at 1 mM in presence of sodium orthovanadate. It is filed as functional, cell-based. The essentials:
as §1

With `NCc1ccc(OC(F)(F)F)cc1OC(F)(F)F`, the Activity in test [1] and in test [2] was 0% throughout.

As to `NCc1ccc(O)c(Br)c1`, the Activity in test [1] and in test [2] was 0% throughout.

Turning to `COc1ccc(CN)cc1`, the Activity in test [1] worked out at 0%; in test [2], 4.56%.

As for `CC(N)c1cccc2ccccc12` (centres undefined), the Activity stood at 11% in test [1] and 0% in test [2].

Take `CCCCc1ccc(CN)cc1`: the values for the Activity in test [1] and in test [2] were 5% and 24%, respectively.

With `COc1ccc(O)c(CN)c1`, the Activity in test [1] and in test [2] was 0% each time.

Regarding `NCCOc1ccccc1`, the Activity was 17.9% in test [1] and 14.6% in test [2].

On to `NCc1cccc(CNC(=O)c2ccc(Br)cc2)c1`, for which the figures for the Activity in test [1] and in test [2] were 16% and 46%, respectively.

Turning to `NCc1ccc(C(F)(F)F)cc1`, the Activity was found to be 4% in test [1] and 35% in test [2].

With `NCc1cccc(CNC(=O)c2ccc(O)cc2O)c1`, the Activity in test [1] and in test [2] was 0% throughout.

With `CC(C)(C)c1ccc(CN)cc1`, the results for the Activity in test [1] and in test [2] were 0% and 1%, respectively.

With `CCC(=O)NCc1cccc(CN)c1`, the Activity in test [1] was 4%; in test [2] it was 27%.

Take `CC(=O)N[C@H](C(=O)NCc1cccc(CN)c1)c1ccccc1`: the Activity in test [1] was determined as 2%; in test [2], 13%.

For the compound `NCc1cccc(CNC(=O)c2ccc(O)cc2)c1`, the Activity in test [1] was determined as 5%; in test [2], 26%.

Regarding `CC(=O)NCc1cccc(CN)c1`, the Activity in test [1] is 3%; in test [2] it was 16%.

On to `NCc1cccc(CNC(=O)CI)c1`, for which the Activity in test [1] was found to be 38%; in test [2], 61%.

`Cc1ccc(CN)cc1`: the Activity in test [1] and in test [2] was 0% each time.

As for `Cc1ccc(S(=O)(=O)NCc2cccc(CN)c2)cc1`, the Activity in test [1] came out at 12%; in test [2] it was 14%.

Regarding `NCc1cccc([N+](=O)[O-])c1O`, the Activity in test [1] is 0.11%; in test [2], 5.47%.

Take `NCc1ccc(C(=O)NCc2cccc(CN)c2)cc1`: the values for the Activity in test [1] and in test [2] were 17% and 12%, respectively.

With `CCc1ccc(CN)cc1`, the values for the Activity in test [1] and in test [2] were 14% and 26%, respectively.

On to `Cc1ccc(CN)cc1F`, for which the values for the Activity in test [1] and in test [2] were 88% and 133%, respectively.

In the case of `NCc1ccc(F)cc1`, the Activity was found to be 134% in test [1] and 127% in test [2].

`COc1ccc(CN)c2ccccc12`: the Activity came to 0.7% in test [1] and 0% in test [2].

For `C=CCOC(=O)NCc1cccc(CN)c1`, the Activity is 21% in test [1] and 49% in test [2].

Turning to `CC(C)c1ccc(CN)cc1`, the Activity in test [1] and in test [2] was 0% in each case.

As for `NCc1ccc(CN)cc1`, the Activity in test [1] and in test [2] was 0% in each case.

With `NCc1ccccc1`, the Activity in test [1] and in test [2] was 100% in each case. Moreover, the outcome in the test with Adipocyte [3] and with Adipocyte [4] was Active.

Take `NCc1ccc(OC(F)(F)F)cc1`: the Activity worked out at 0% in test [1] and 66.2% in test [2].

Consider `NCCCCc1ccccc1`, for which the Activity came out at 166% in test [1] and 71% in test [2]. The outcome in the test with Adipocyte [3] and with Adipocyte [4] was Active.

Regarding `NCCCc1ccccc1`, the figures for the Activity in test [1] and in test [2] were 44% and 40%, respectively.

Turning to `COc1ccc(CCN)cc1OC`, the Activity in test [1] was 0%; in test [2] it was 3.8%.

With `NCCc1ccc(O)c(O)c1`, the Activity in test [1] and in test [2] was 0% throughout.

Regarding `NCc1c(O)ccc2ccccc12`, the Activity in test [1] and in test [2] was 0% throughout.

Turning to `NCc1ccc(OCc2ccccc2)cc1`, the Activity in test [1] and in test [2] was 0% each time.

For `NCCc1ccc(F)cc1`, the Activity came out at 35% in test [1] and 18% in test [2].

Regarding `NCc1cccc(CN)c1`, the Activity in test [1] and in test [2] was 0% each time.

Turning to `COc1cc(F)cc(CN)c1`, the Activity in test [1] is 2.53%; in test [2], 4.86%.

With `NCCc1ccccc1`, the results for the Activity in test [1] and in test [2] were 21% and 19%, respectively.

For the compound `NCc1ccc(C(=O)O)cc1`, the figures for the Activity in test [1] and in test [2] were 0% and 4.06%, respectively.

In the case of `NCc1cccc(CNC(=O)c2ccccc2)c1`, the Activity in test [1] turned out to be 17%; in test [2] it was 58%.

Consider `NCc1ccc(-c2ccccc2)cc1`, for which the Activity amounted to 0% in test [1] and 3.77% in test [2].

`COc1cc(CN)cc(OC)c1`: the Activity amounted to 0% in test [1] and 0.75% in test [2].

For `NCc1ccccc1F`, the Activity was 1.3% in test [1] and 44% in test [2].

As for `COc1cccc2[nH]cc(CCN)c12`, the Activity in test [1] came out at 0%; in test [2], 5.54%.
